KCC2 mod – modulators of human KCC2 chloride dependent transport. 190,000 tested, 2.2% active. KCC2 cells, thallium flux FluoZin-2 fluorescence. Q9H2X9. B-score of Tl+ flux slope (higher = more flux/activation; lower = inhibition) at 10 µM. AID 1456;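 active = thallium flux slope and its plate-corrected score both differing from the plate sample mean at a set confidence after two filtering rounds, in either direction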;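 note: slope of fluorescence scaled to starting intensity during 10 to 20 s after thallium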
KCNQ1 act – human KCNQ1 channel potentiation or activation | P51787 | 310,000 tested, 0.35% active | CHO-K1 KCNQ1, thallium flux FluxOR fluorescence; stronger effect = higher value | B-score at 10 µM;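 active = fluorescence ratio B-score, a plate-corrected score, at least three library SD, with initial intensity B-score within 5 SD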
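Assay system: stable KCNQ1 CHO-K1 line; medium: assay buffer, equal DMSO in all wells; timing: 90 min dye loading and 20 min compound exposure, both at room temperature; technique: kinetic FluxOR thallium fluorescence, 10-s 1-Hz baseline, 110-s post-stimulus read; read-out basis: B score of baseline-normalized fluorescence ratio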
hERG protect – hERG (human) protection from proarrhythmic block | CHO-hERG, FluxOR thallium flux, dofetilide IC70 present | activation (rescue from dofetilide block), less the hit threshold, % at 10 µM | 310,000 tested, 0.51% active;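 active = activation above the mean of controls blocked by dofetilide plus 5 SD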;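 note: thallium influx through hERG after potassium depolarization seen as dye fluorescence rise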
KCNK3 block – human KCNK3 channel inhibition, primary screen; O14649; CHO-KCNK3 thallium flux, FluxOR fluorescence; stronger effect = lower value; B-score at 10 µM; 340,000 tested, 0.84% active;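 active = B-score under library mean minus 4 SD, starting fluorescence ratio at most library mean plus 5 SD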;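 note: more negative B-score means stronger inhibition of thallium flux through KCNK3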
Target sequence (O14649 whole entry, looked up): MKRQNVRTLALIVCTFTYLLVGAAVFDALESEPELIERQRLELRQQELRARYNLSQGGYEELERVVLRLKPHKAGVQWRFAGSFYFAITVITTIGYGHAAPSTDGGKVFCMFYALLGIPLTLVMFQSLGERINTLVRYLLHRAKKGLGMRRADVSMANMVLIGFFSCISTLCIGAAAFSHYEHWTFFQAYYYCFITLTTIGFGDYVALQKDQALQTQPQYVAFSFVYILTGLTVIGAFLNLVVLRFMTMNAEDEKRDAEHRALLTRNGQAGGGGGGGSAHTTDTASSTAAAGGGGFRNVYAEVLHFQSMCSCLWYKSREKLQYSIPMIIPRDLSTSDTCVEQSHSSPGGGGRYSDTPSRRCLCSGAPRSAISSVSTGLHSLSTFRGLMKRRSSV
KCNQ1 block – blocks the human KCNQ1 potassium channel; CHO-K1 KCNQ1, FluxOR thallium flux fluorescence; stronger effect = higher value; B-score at 10 µM; 310,000 tested, 1.3% active;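 active = compounds whose thallium flux B-score, printed positive for inhibition, exceeds three library SD while starting fluorescence stays within three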;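 note: channel opened by potassium depolarization with thallium stimulus after 20 min compound exposure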
KCNK9 inh – inhibitors of human KCNK9 two-pore domain potassium channel | B-score at 10 µM | HEK293 KCNK9, FluxOR thallium flux fluorescence; stronger effect = lower value | AID 488922 | 310,000 tested, 1.2% active | Q9NPC2;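 active = ratio B-score over 3 SD below the library mean, with starting fluorescence within 5 SD of its mean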;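 note: negative B-score means less thallium flux so channel inhibition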
Target sequence (Q9NPC2 whole entry, looked up, the tested form may be a part): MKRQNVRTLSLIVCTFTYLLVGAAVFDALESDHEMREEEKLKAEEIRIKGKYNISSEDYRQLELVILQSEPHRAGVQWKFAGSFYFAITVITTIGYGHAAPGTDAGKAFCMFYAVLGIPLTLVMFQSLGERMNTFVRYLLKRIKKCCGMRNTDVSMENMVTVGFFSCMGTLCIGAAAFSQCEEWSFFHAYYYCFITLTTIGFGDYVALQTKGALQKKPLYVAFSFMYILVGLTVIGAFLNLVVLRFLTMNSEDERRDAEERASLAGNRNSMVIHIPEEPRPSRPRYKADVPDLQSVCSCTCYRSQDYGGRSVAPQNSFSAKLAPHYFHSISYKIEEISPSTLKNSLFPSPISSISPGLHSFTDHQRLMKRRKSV
KCC2 secondary – confirmation of human KCC2 transport modulators; shares compounds with KCC2 mod; HEK293-KCC2, thallium flux, FluoZin2 fluorescence; stronger effect = higher value; normalised thallium flux (F/F0 slope) at 10 µM; 3,700 tested, 15% active;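 active = thallium flux slope above the same plate's solvent-only control mean plus 3 SD; inconclusive = the two replicate wells disagree; inactive = no significant difference from solvent-only control wells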
KCC2 bumet counter – thallium flux persisting under bumetanide in KCC2 cells, counter-screen secondary assay; normalized thallium flux at 10 µM; 3,700 tested, 49% active; shares compounds with KCC2 mod; HEK293-KCC2 + bumetanide/ouabain, thallium flux FluoZin2; stronger effect = higher value;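 active = thallium entry rate above the same plate's blocked-transporter control wells by more than 3 SD; inconclusive = the two repeat wells disagree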;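 note: raw slope of fluorescence over initial fluorescence between 10 and 20 s after thallium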
KCC2 sec2 – confirmation of human KCC2 transport modulators | 3,700 tested, 23% active | shares compounds with KCC2 mod | HEK293-KCC2, thallium flux FluoZin2 fluorescence; actives lie on both sides; F/F0 rise rate, 10–20 s post-thallium | normalized thallium flux at 10 µM | AID 1715;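 active = thallium flux slope more than 3 SD above or below the plate's solvent-only control mean, mostly below; inconclusive = the two repeat wells disagreed; inactive = no significant shift from solvent-only controls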;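 note: raw slope with 0.1% DMSO as baseline and bumetanide as block control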
HEK counter1 – acts in parental HEK cells, KCC2 counter-screen. shares compounds with KCC2 mod. HEK293 parental cells, thallium flux FluoZin2, ouabain; baseline-ratio fluorescence slope, 10–20 s after thallium. thallium flux rate (normalised fluorescence) at 10 µM. 3,700 tested, 46% active;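 active = thallium flux rate significantly above the same plate's solvent-only control wells, beyond their mean plus 3 SD; inconclusive = the two replicate wells gave conflicting results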
KCC2 ouabain – modulates human KCC2 on retest with ouabain | shares compounds with KCC2 mod | HEK293-KCC2, thallium flux FluoZin2 fluorescence; bidirectional: low = inhibitor, high = activator | raw Tl+ flux slope (below DMSO = inhibition, above = activation) at 10 µM | 3,700 tested, 48% active;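 active = thallium flux slope beyond 3 SD from same-plate DMSO control mean in most replicates, usually higher, sometimes lower; inconclusive = repeat tests gave conflicting results; inactive = no significant difference from controls in most replicates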;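 note: slope of initial-normalized fluorescence between seconds 10 and 20 after thallium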
HEK293 Tl flux2 – counter-screen for KCC2 modulators: effect in parental HEK293 cells; thallium flux slope at 10 µM; thallium flux FluoZin-2 fluorescence slope; 3,700 tested, 33% active; shares compounds with KCC2 mod;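 active = thallium flux slope above the same plate's solvent-control mean plus 3 SD in both duplicate wells; inconclusive = duplicate wells that disagreed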;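 note: run without ouabain in cells lacking the KCC2 cotransporter; slope of fluorescence scaled to its starting value between 10 and 20 s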
* hit, by the source's call; i = inactive; u = inconclusive; x = not tested or not shown. In the library only some 4.1% were active in any assay of this set; here they are far more common.

SMILES	KCC2 mod	KCNQ1 act	hERG protect	KCNK3 block	KCNQ1 block	KCNK9 inh	KCC2 secondary	KCC2 bumet counter	KCC2 sec2	HEK counter1	KCC2 ouabain	HEK293 Tl flux2
COc1ccc(C(=O)NC(=S)N2CCCC2)cc1	x	i	3	i	i	i	x	x	x	x	x	x
Cc1ccc(NC(=O)NC(=O)CN2C(=O)NC3(CCCCCCC3)C2=O)c(C)c1	-5.5*	i	-9	i	i	i	0.0099	0.0074	0.035	0.0047	0.02	0.012
O=C(CN1CCCN(Cc2ccc(F)cc2Cl)C1=O)NCc1ccccc1	-1.1	i	-9	i	i	i	x	x	x	x	x	x
CC1CCCN(c2cc3c(cc2[N+](=O)[O-])C(=O)N(c2ccccc2)C3=O)C1 (stereo not drawn)	0.22	i	-1	i	i	i	x	x	x	x	x	x
Cc1ccc2c(c1)C(c1ccc(O)cc1)(c1ccc(O)cc1)C(=O)N2C	3.7*	i	-10	i	i	i	0.011	0.0069	0.031	0.0073	0.036	u
C=C(C)CNC(=S)N=Nc1c(O)[nH]c2ccc([N+](=O)[O-])cc12	14*	i	-10	i	i	i	0.0076	0.021*	0.033	0.024*	0.027*	0.014*
CCc1noc(C)c1C(=O)Nc1nc2ccc(F)cc2s1	x	i	-17	i	i	i	x	x	x	x	x	x
COC(=O)c1cc(OC)c(OC)cc1NC(=S)N1CCCCC1	-3.9*	i	-5	i	i	i	0.0062	0.005	0.031	0.0074	0.02	0.011
Cc1ccc(-c2nc(C)sc2CC(=O)NCc2ccco2)cc1	0.49	i	-17	i	i	i	x	x	x	x	x	x
Cc1ccc(S(=O)(=O)Nc2ccccc2N2CCCCC2)cc1	x	x	x	i	x	x	x	x	x	x	x	x
CC1CC1C(=O)N1CCN(S(=O)(=O)c2cccc(F)c2)CC1 (stereo not drawn)	x	i	-14	i	i	i	x	x	x	x	x	x
COc1ccc(-c2nnc(SCC(=O)N3CCc4ccccc4C3)o2)cc1	-3.5*	i	-14	i	i	i	u	0.0051	0.033	u	0.016*	0.011
CC(C)(C)n1[nH]c2c3c(ccc2c1=O)C(=O)c1ccccc1C3=O	x	i	-10	i	i	i	0.0056	0.0053	0.029	0.0082	0.019	0.012
CCOc1ccc(N(CC(=O)Nc2cccc(F)c2)S(=O)(=O)c2c(C)noc2C)cc1	1.8	i	-5	i	i	i	x	x	x	x	x	x
Cc1ccc(NC(=O)C(=O)NNC(=O)c2ccccc2C)cc1Cl	46*	41*	46*	i	i	i	0.048*	0.11*	0.052*	u	0.087*	0.043*
COc1ccc(NC(=S)Nc2ccc3nsnc3c2)cc1	-0.95	i	-13	i	i	i	x	x	x	x	x	x
O=C(Cn1nnc2c(cnn2-c2ccccc2)c1=O)N1CCN(c2ccccc2F)CC1	-5.5*	i	-3	i	i	i	0.0058	u	0.021*	0.0068	0.014*	0.0092
COc1cc2c(cc1OC)/C(=C/c1ccc(Cl)cc1)C(=O)OC2	-1.7	i	-11	i	i	i	x	x	x	x	x	x
Cc1cc(=O)oc2c(C)c(OCC(=O)N3CCN(c4ccc(F)cc4)CC3)ccc12	x	i	-7	i	i	i	x	x	x	x	x	x
CCOc1cc(N2CCOCC2)c(OCC)cc1NC(=O)c1ccc2ncsc2c1	x	x	x	i	x	x	x	x	x	x	x	x
O=c1c(-c2cnn(-c3ccccc3)c2)coc2cc(O)ccc12	-4.1*	i	-1	i	i	i	0.0071	0.0059*	0.026*	0.0076	u	0.011
C=CCN(C(=O)CSC1=NC(=O)CN1C(C)=O)c1nc(C)c(-c2ccccc2)s1	10*	i	-15	i	i	i	0.0076	0.023*	0.036	0.022*	0.03*	0.019*
COC(=O)c1cnc(NNC(=O)c2ccc([N+](=O)[O-])cc2)nc1C(F)(F)F	3.5*	i	-6	i	i	i	0.0092	0.011*	0.032	u	0.021	0.011
CCC(=O)NC(=S)NNC(=O)COc1ccc(Br)cc1	7.6*	i	-9	i	i	i	0.0072	0.019*	0.031	0.018*	u	0.015*
CC(C)CC(NC(N)=O)C(=O)Nc1ccc2c(c1)OCO2 (stereo not drawn)	-0.47	i	-10	i	i	i	x	x	x	x	x	x
SMILES	KCC2 mod	KCNQ1 act	hERG protect	KCNK3 block	KCNQ1 block	KCNK9 inh	KCC2 secondary	KCC2 bumet counter	KCC2 sec2	HEK counter1	KCC2 ouabain	HEK293 Tl flux2
CC(NC(=O)c1ccco1)C(=O)OCc1cccc(C(F)(F)F)c1 (stereo not drawn)	x	x	x	i	x	x	x	x	x	x	x	x
O=C(/C=C/c1cccc([N+](=O)[O-])c1)NCc1ccccc1	1	i	-6	i	i	i	x	x	x	x	x	x
COc1ccccc1CNC(=O)COC(=O)CSc1ccc(Cl)cc1	x	i	-7	i	i	i	x	x	x	x	x	x
Cc1ccccc1C(=O)NCC(=O)OCCCOC(=O)CNC(=O)c1ccccc1C	x	i	-8	i	i	i	x	x	x	x	x	x
S=c1[nH]nc(Cc2cccc3ccccc23)o1	-8*	i	-10	i	i	i	0.0059	0.0052	0.015*	0.0077	u	0.01
CCOC(=O)N1CCN(C(=S)NC(=O)c2c(-c3c(Cl)cccc3Cl)noc2C)CC1	11*	i	-10	i	i	i	u	0.033*	u	0.018*	0.032*	0.019*

Screening results from PubChem.
